Source: PubChem BioAssay (several laboratories)
Mdm2-MdmX inh: inhibitors of human Mdm2-MdmX association, primary screen, cell-based, luminescence, split luciferase, SaOS-2, uHTS | Protein Mdm4 (Homo sapiens) + E3 ubiquitin-protein ligase Mdm2 (Homo sapiens), … | SaOS-2 split-luciferase Mdm2/MdmX complementation | inhibition, % at 8 µM | 330,000 compounds, 3% hits | AID 485346, 2010;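 active = inhibition of at least 50% at 8 µM in the primary screen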
Target sequence (O15151 whole entry, looked up): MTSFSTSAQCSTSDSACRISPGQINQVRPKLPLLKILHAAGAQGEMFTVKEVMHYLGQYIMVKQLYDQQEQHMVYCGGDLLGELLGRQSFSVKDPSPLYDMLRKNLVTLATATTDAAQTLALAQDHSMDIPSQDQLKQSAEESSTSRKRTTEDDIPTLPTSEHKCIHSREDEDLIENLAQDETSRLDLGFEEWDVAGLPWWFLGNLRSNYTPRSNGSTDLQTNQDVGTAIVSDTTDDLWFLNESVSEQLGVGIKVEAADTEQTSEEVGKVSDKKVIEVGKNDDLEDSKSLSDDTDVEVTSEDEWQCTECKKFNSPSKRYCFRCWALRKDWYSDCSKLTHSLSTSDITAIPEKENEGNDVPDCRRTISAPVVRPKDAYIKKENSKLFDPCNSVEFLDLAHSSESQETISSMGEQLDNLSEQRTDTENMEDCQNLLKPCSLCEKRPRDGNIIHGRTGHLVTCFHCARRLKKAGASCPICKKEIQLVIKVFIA
Target sequence (Q00987 whole entry, looked up): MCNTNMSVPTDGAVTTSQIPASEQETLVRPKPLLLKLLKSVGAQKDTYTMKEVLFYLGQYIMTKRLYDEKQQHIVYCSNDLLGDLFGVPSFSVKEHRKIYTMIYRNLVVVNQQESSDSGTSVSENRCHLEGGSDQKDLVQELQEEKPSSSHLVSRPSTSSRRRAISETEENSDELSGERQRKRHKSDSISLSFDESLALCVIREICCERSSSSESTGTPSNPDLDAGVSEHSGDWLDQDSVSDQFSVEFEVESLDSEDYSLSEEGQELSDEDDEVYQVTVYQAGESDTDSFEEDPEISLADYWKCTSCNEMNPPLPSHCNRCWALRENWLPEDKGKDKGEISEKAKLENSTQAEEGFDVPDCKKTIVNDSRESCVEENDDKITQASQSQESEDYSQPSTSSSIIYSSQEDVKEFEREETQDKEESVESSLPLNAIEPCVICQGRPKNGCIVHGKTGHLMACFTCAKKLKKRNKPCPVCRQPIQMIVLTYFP
Granule exo inh: LAMP-1 surface exposure blockers, TALL-104 cells – cell-based, flow cytometry, MLPCN library, primary screen | TALL-104 LAMP-1 surface exposure; cells stimulated with thapsigargin and PMA | inhibition, % at 10 µM | 360,000 compounds, 0.66% hits;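 active = inhibition above about 55%, limit read from the data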
ABHD5 PLIN5 PPI: ABHD5-PLIN5 interaction inhibitors, primary screen, cell lysate, split luciferase complementation, luminescence; Perilipin-5 (Homo sapiens) + 1-acylglycerol-3-phosphate O-acyltransferase ABHD5 (Homo …; inhibition, % at 4 µM; AID 602281, 2012; Split G. princeps luciferase complementation, 4 h; 360,000 compounds, 0.78% hits;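 active = inhibition above the mean inhibition across every tested compound plus 3 SD, cut at about 22% in these data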;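 also: 0% = DMSO only wells and the 100% control is not disclosed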
UPR XBP1 act: activators of adaptive XBP1 UPR arm, primary screen, cell-based, CHO-XBP1 luciferase reporter, luminescence, uHTS | IRE1-XBP1 UPR activation; percent of tunicamycin response, DMSO as zero | activation, % at 20 µM | 330,000 compounds, 0.33% hits;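 active = versus positive control, 20 µM dose yields 30% or more activation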;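 also: 100% = tunicamycin at 10 µg/mL and 0% = DMSO only wells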
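Material: CHO cell line with stable XBP1 luciferase reporter; schedule: 16-18 h cell attachment at 37 °C, then 6 h compound exposure; signal: glow luminescence from Steady-Glo reagent; medium: serum-containing F12 medium, 10% FBS; benchmarks: tunicamycin 10 µg/mL and vehicle-only wells; read-out: percent activation relative to tunicamycin reference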
UPR CHOP act: activators of apoptotic CHOP UPR arm, primary screen, cell-based, CHO-CHOP luciferase reporter, luminescence, uHTS. UPR activation; percent of tunicamycin response over DMSO baseline. activation, % at 10 µM. 330,000 compounds, 0.34% hits;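 active = at 10 µM dose, activation of 40% or more, normalized to positive control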;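 also: 100% = tunicamycin at 10 µg/mL and 0% = DMSO alone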
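System: CHO CHOP reporter cells. Amount: 500 cells per well. Buffer or medium: F12 medium, 10% FBS. Compound dosing: one dose, 10 µM in 0.5% DMSO. Incubation: 6 h compound exposure at 37 °C after overnight seeding. Technique: Steady-Glo luciferase luminescence. Benchmarks: tunicamycin and DMSO controls.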
ABHD5-PLIN5 conf: ABHD5-PLIN5 interaction inhibitors, confirmation, biochemical, luminescence; 2,200 compounds, 67% hits; shares compounds with ABHD5 PLIN5 PPI; inhibition, % at 4 µM; in the data active = inhibition above about 23%;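 also: 0% = DMSO vehicle wells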
HNF4 counter: HNF4 dimerization inhibitors, counter-screen for ABHD5-PLIN5 interaction inhibitor project, biochemical, split-luciferase complementation, luminescence; shares compounds with ABHD5 PLIN5 PPI; inhibition, % at 4 µM; 2,200 compounds, 77% hits; AID 651674, 2012;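 active = mean inhibition across replicate wells exceeding the computed hit threshold, cut at about 13% in these data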;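 also: light from luciferase halves that rejoin when HNF4 fusion proteins dimerize; 0% = DMSO only wells and the 100% control is not given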
Numbers without * were called inactive. Sampled rows, rich in hits. Any-hit rate of the full collection: about 4%.

For COc1ccc(C2Nc3ccccc3C(=O)N2Cc2ccccc2)cc1CSc1ccccn1 (configuration not stated) the results were Mdm2-MdmX inh -14, Granule exo inh 10, ABHD5 PLIN5 PPI -10, UPR XBP1 act 1 and UPR CHOP act 4.
O=C(NCc1ccco1)c1cc2nc(-c3cccs3)cc(C(F)(F)F)n2n1 was read as Mdm2-MdmX inh 3, Granule exo inh 1, ABHD5 PLIN5 PPI 23*, UPR XBP1 act 2, UPR CHOP act 0, ABHD5-PLIN5 conf 13 and HNF4 counter 16*.
Screening O=C(NC1CCCCC1)C(c1ccc(-c2ccccc2)cc1)n1c(=O)c(-c2ccco2)nc2ccccc21 (configuration not stated) returned Granule exo inh -7, ABHD5 PLIN5 PPI 79*, ABHD5-PLIN5 conf 71* and HNF4 counter 2.
`Cc1cccc(NC(=O)N2CCC(C(=O)c3ccc(F)cc3)CC2)c1` gave Mdm2-MdmX inh 8, Granule exo inh -17, ABHD5 PLIN5 PPI -2, UPR XBP1 act -2 and UPR CHOP act 1.
`CC1(C)Cc2ccccc2C(Nn2cnnc2)=N1` gave Mdm2-MdmX inh -22, Granule exo inh 0, ABHD5 PLIN5 PPI 5, UPR XBP1 act 1 and UPR CHOP act 1.
CCN(C(=O)COC(=O)CSc1ccc(C)c(C)c1)C1CCS(=O)(=O)C1 (configuration not stated) was read as Mdm2-MdmX inh -2, Granule exo inh 26, ABHD5 PLIN5 PPI 1, UPR XBP1 act 0 and UPR CHOP act -1.
N#C/C(=C/c1ccc(N2CCOCC2)o1)C(=O)NC1CCCCC1 was read as Mdm2-MdmX inh -13, Granule exo inh -1, ABHD5 PLIN5 PPI 27*, UPR XBP1 act 4, UPR CHOP act 4, ABHD5-PLIN5 conf 13 and HNF4 counter 34*.
Cc1ccccc1Nc1nc2nonc2nc1N1CCOCC1 was read as Granule exo inh 2, ABHD5 PLIN5 PPI 25*, ABHD5-PLIN5 conf 1 and HNF4 counter 2.
For CCSc1nnc(-c2c[nH]c3ccccc23)o1 the results were Mdm2-MdmX inh -87, Granule exo inh -25, ABHD5 PLIN5 PPI 98*, UPR XBP1 act 0, UPR CHOP act 2, ABHD5-PLIN5 conf 5 and HNF4 counter 4.
Screening COc1ccc(NC(=S)N(CCCN2CCC(C)CC2)Cc2cccs2)cc1 returned Mdm2-MdmX inh -15, Granule exo inh -2, ABHD5 PLIN5 PPI -2, UPR XBP1 act -2 and UPR CHOP act 1.
`Cc1nn(-c2ncc(C(F)(F)F)cc2Cl)c(=O)n1-c1ccccc1Cl` gave Mdm2-MdmX inh 8, Granule exo inh -2, ABHD5 PLIN5 PPI 2, UPR XBP1 act 0 and UPR CHOP act 3.
`COc1cccc(CC(=O)Nc2ccc(S(=O)(=O)Nc3nccs3)cc2)c1` gave Mdm2-MdmX inh 10, Granule exo inh 12, ABHD5 PLIN5 PPI -5, UPR XBP1 act -1 and UPR CHOP act -2.
`C#CCOCCOCCOCCNc1nc(N2CCN(C(=O)CCCCCCCCCCNC(=O)[C@@H](CCSC)n3cc(CCO)nn3)CC2)nc(N2CCN(C(=O)CCCCCCCCCCNC(=O)[C@H](CO)n3cc(CCCCCN)nn3)CC2)n1` gave Mdm2-MdmX inh 6, Granule exo inh 4, ABHD5 PLIN5 PPI 46*, UPR XBP1 act 1, UPR CHOP act 0, ABHD5-PLIN5 conf 12 and HNF4 counter 1.
`O=C(/C=C/c1cccnc1)c1ccc(F)c(F)c1` gave Mdm2-MdmX inh 22, Granule exo inh 19, ABHD5 PLIN5 PPI 71*, UPR XBP1 act 0, UPR CHOP act 2, ABHD5-PLIN5 conf 97* and HNF4 counter 95*.
`CCCCCNC(=O)C(c1ccccc1F)n1c(=O)c(-c2ccco2)nc2ccccc21` (configuration not stated) gave Granule exo inh -4, ABHD5 PLIN5 PPI 96*, ABHD5-PLIN5 conf 57* and HNF4 counter 4.
`CCN1CCC(O)(/C=C/c2ccc(C(C)C)cc2)C(C(=O)/C=C/c2ccc(C(C)C)cc2)C1` (configuration not stated) gave Granule exo inh 15, ABHD5 PLIN5 PPI 67*, ABHD5-PLIN5 conf 78* and HNF4 counter 79*.
For CCOc1cccc(NCc2cc3c(C(C)(C)C)nn(-c4ccccc4)c3[nH]c2=O)c1 the results were Mdm2-MdmX inh 30, Granule exo inh 1, ABHD5 PLIN5 PPI -4, UPR XBP1 act -3 and UPR CHOP act 1.
For Cc1ccc2nc3c(cc(C(=O)NCc4ccco4)c(=N)n3Cc3ccco3)c(=O)n2c1 the results were Mdm2-MdmX inh 17, Granule exo inh -1, ABHD5 PLIN5 PPI 33*, UPR XBP1 act -2, UPR CHOP act 3, ABHD5-PLIN5 conf 10 and HNF4 counter 29*.
Screening COc1ccc(S(=O)(=O)Nc2ccccc2C(=O)NCc2ccco2)cc1Br returned Mdm2-MdmX inh 22, Granule exo inh 1, ABHD5 PLIN5 PPI 6, UPR XBP1 act 0 and UPR CHOP act 3.
`O=C(/C=C/c1ccc2c(c1)OCO2)Nc1nncs1` gave Mdm2-MdmX inh -24, Granule exo inh 3, ABHD5 PLIN5 PPI -6, UPR XBP1 act -1 and UPR CHOP act 4.
COc1ccc(-c2ncncc2-c2csc(C)n2)c(O)c1OC was read as Mdm2-MdmX inh 4, Granule exo inh -5, ABHD5 PLIN5 PPI 1, UPR XBP1 act 1 and UPR CHOP act -3.
`COc1ccc(C2CC(c3ccccc3)=NN2C(=O)COC(=O)c2ccc(S(C)(=O)=O)cc2)cc1` (configuration not stated) gave Mdm2-MdmX inh 20, Granule exo inh 4, ABHD5 PLIN5 PPI -3, UPR XBP1 act -4 and UPR CHOP act -1.
Screening CCOC(=O)C1=C(O)/C(=C/c2ccc(-c3ccccc3C(=O)O)o2)SC1=Nc1ccc(C)cc1 returned Granule exo inh 14, ABHD5 PLIN5 PPI 27*, ABHD5-PLIN5 conf 12 and HNF4 counter 9.
Oc1ccc2sc(-c3ccccc3O)c(-c3ccc(OCCN4CCCCC4)cc3)c2c1 was read as Granule exo inh 36, ABHD5 PLIN5 PPI 27* and ABHD5-PLIN5 conf 18.
